Screens from PubChem BioAssay.
Sampled rows, rich in hits. Any-hit rate of the full collection: about 6.4%.
HUVEC inhibit = blocks proliferation of human endothelial cells; viability, % at 10 µM (by protocol); AID 648; HUVEC proliferation, CellTiter-Glo luminescence, 72 h; stronger effect = lower value; 86,000 compounds, 1.1% hits;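 active = viability at or below 30%; inactive = viability above 30%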
tolC growth inh = E. coli tolC mutant growth inhibition; 65,000 compounds, 2.2% hits; E. coli BW25113 tolC mutant growth, OD615; growth inhibition, % at 10 µM (by protocol);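 active = growth inhibition at or above a cutoff equal to the mean over every tested compound plus 3 SD, cut at about 60% in these data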;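 note: growth measured after 20 h incubation at 37 °C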
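System: E. coli ΔtolC::kan strain BW25113; Buffer or medium: LB broth supplemented with 50 µg/mL kanamycin; Compound: 10 µM final, single dose; Incubation: bacterial growth with compound for 20 h at 37 °C; Signal: A615 absorbance measurement; Evaluation: growth inhibition in percent.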
Jurkat tox 60K = cytotoxic compounds reducing Jurkat cell viability; 56,000 compounds, 1.2% hits; inhibition, % at 4 µM; Jurkat E6.1 viability, ATP luminescence, 48 h;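 active = inhibition above the mean inhibition of all tested compounds plus 3 SD, cut at about 28% in these data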
H69AR growth 86K = growth inhibitors of human H69AR lung tumor cells. H69AR lung tumor viability, ATP luminescence, 72 h; stronger effect = lower value. viability, % at 10 µM. 85,000 compounds, 6% hits. AID 598;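 active = viability at or below 40%; inactive = viability above 40%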;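 note: multidrug resistant small cell line overexpressing MRP-1 efflux transporter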
E coli WT exp = E. coli BW25113 growth inhibition, expanded screen | 98,000 compounds, 0.15% hits | AID 710 | growth inhibition, % at 100 µM | OD600 absorbance;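 active = growth inhibition above about 50% at one test dose, limit read from the data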;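 note: growth measured after 20 h incubation at 37 °C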
Fibroblast inh = blocks proliferation of human lung fibroblasts | viability, % at 10 µM | 85,000 compounds, 1.1% hits | LL 47 human lung fibroblast viability, ATP luminescence; stronger effect = lower value;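 active = viability at or below 50% in the single dose screen; inactive = viability above 50%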;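 note: compound exposure lasted 72 h before the ATP readout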
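Times – overnight cell rest, 72 h compound treatment at 37 °C · Test system – human lung fibroblast line LL 47, low passage · Amount – 1,150 cells in each well · Controls – cell-only wells, no compound · Doses – 0.1% DMSO in all compound wells · Measured by – CellTiter-Glo luminescence · Buffer or medium – IMEM plus 15% FBS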
A number is an active result.

Results for Brc1ccc(-n2cccc2/C=N/n2cnnc2)cc1 ?
HUVEC inhibit: inactive; H69AR growth 86K: inactive; E coli WT exp: inactive; Fibroblast inh: inactive

What do the screens show for `O=C(NCc1cccs1)c1nc2c(nnn2Cc2ccccc2Cl)c(=O)[nH]1`?
HUVEC inhibit: 24.1; tolC growth inh: inactive; Jurkat tox 60K: 39.8; H69AR growth 86K: inactive; E coli WT exp: inactive; Fibroblast inh: 34.8

Results for O=C(NCC1CCCO1)C1CC(=O)N(C2CCCC2)C1 (stereo not drawn) ?
HUVEC inhibit: inactive; H69AR growth 86K: inactive; E coli WT exp: inactive; Fibroblast inh: inactive

Results for CCn1c2ccccc2c2cc(C3C(C#N)=C(N)Oc4n[nH]c(COC)c43)ccc21 (stereo not drawn) ?
HUVEC inhibit: 5.6; tolC growth inh: 70.6; Jurkat tox 60K: inactive; H69AR growth 86K: inactive; E coli WT exp: inactive; Fibroblast inh: inactive

How did Cc1cc(C(=O)CSc2nc3ccccc3c(=O)n2C)c(C)n1Cc1ccc2c(c1)OCO2 do in these assays?
HUVEC inhibit: 24; tolC growth inh: inactive; Jurkat tox 60K: inactive; H69AR growth 86K: 25; E coli WT exp: inactive; Fibroblast inh: inactive

How did CC(/C=C/C=C/c1ccccc1)=N/NC(=O)CNc1ccc(C)cc1 do in these assays?
E coli WT exp: inactive

What do the screens show for `CC(=O)NC(=O)COC(=O)/C=C/c1c(C)nn(Cc2c(Cl)cccc2Cl)c1Cl`?
HUVEC inhibit: inactive; H69AR growth 86K: inactive; E coli WT exp: inactive; Fibroblast inh: inactive

Results for Cc1ccc(S(=O)(=O)N2CCN(Cc3nc4ccccc4[nH]3)CC2)cc1C ?
HUVEC inhibit: inactive; H69AR growth 86K: 35; E coli WT exp: inactive; Fibroblast inh: inactive

How did CC(=O)Nc1c(O)nc(SCC(=O)Nc2ccc(C(C)=O)cc2)[nH]c1=O do in these assays?
HUVEC inhibit: inactive; tolC growth inh: inactive; Jurkat tox 60K: inactive; H69AR growth 86K: inactive; E coli WT exp: inactive; Fibroblast inh: inactive

Results for COc1ccccc1-c1nc(-c2ccc(Br)o2)no1 ?
HUVEC inhibit: inactive; H69AR growth 86K: inactive; E coli WT exp: inactive; Fibroblast inh: inactive

Results for Cc1cc(C)c2cc(CN(CCO)C(=O)Nc3ccc(F)cc3)c(=O)[nH]c2c1 ?
HUVEC inhibit: inactive; tolC growth inh: inactive; Jurkat tox 60K: inactive; H69AR growth 86K: 38; E coli WT exp: inactive; Fibroblast inh: inactive

How did Cc1cc(N2CCN(Cc3ccccc3)CC2)n2nc(C)c(-c3ccccc3)c2n1 do in these assays?
HUVEC inhibit: inactive; H69AR growth 86K: 19.2; E coli WT exp: inactive; Fibroblast inh: inactive

How did CCn1cc(C2=NC(c3ccccc3)CO2)c2ccccc21 (stereo not drawn) do in these assays?
HUVEC inhibit: inactive; tolC growth inh: inactive; Jurkat tox 60K: inactive; H69AR growth 86K: 32; Fibroblast inh: inactive

How did COC(=O)c1ccccc1NC1=C/C(=N\S(=O)(=O)c2cccs2)c2ccccc2C1=O do in these assays?
HUVEC inhibit: 4.0; H69AR growth 86K: 22.7; E coli WT exp: inactive; Fibroblast inh: 5.7

Results for Cc1cc(=O)n2nc(-c3ccc(C(F)(F)F)cc3)sc2n1 ?
HUVEC inhibit: inactive; H69AR growth 86K: inactive; E coli WT exp: inactive; Fibroblast inh: inactive

How did COC(=O)c1oc2ccc(Cl)cc2c1-n1cccc1 do in these assays?
HUVEC inhibit: inactive; H69AR growth 86K: inactive; E coli WT exp: inactive; Fibroblast inh: inactive

What do the screens show for `O=C(CCSc1nc(-c2ccco2)cc(C(F)(F)F)n1)NCCc1ccccc1`?
HUVEC inhibit: inactive; tolC growth inh: inactive; Jurkat tox 60K: inactive; H69AR growth 86K: inactive; E coli WT exp: inactive; Fibroblast inh: inactive

Results for CCN(c1ccccc1)S(=O)(=O)c1ccc(C(=O)Nc2nnc(COC)o2)cc1 ?
HUVEC inhibit: inactive; tolC growth inh: 95.3; Jurkat tox 60K: inactive; H69AR growth 86K: inactive; E coli WT exp: inactive; Fibroblast inh: inactive

What do the screens show for `CCOc1ccc(CN2CCN(c3cc(C)nc4c5c(C)cc(C)nc5nn34)CC2)cc1`?
HUVEC inhibit: inactive; tolC growth inh: inactive; Jurkat tox 60K: inactive; H69AR growth 86K: 31.6; E coli WT exp: inactive; Fibroblast inh: inactive

What do the screens show for `Cn1c(=O)c2c(nc(NC(Cc3ccccc3)C(=O)O)n2Cc2ccccc2)n(C)c1=O` (stereo not drawn)?
tolC growth inh: inactive; Jurkat tox 60K: inactive; E coli WT exp: inactive

What do the screens show for `CCC1(C)Cc2c(sc3c2c(=O)n(C)c2nnc(SCc4ccccc4)n32)CO1` (stereo not drawn)?
HUVEC inhibit: inactive; tolC growth inh: inactive; H69AR growth 86K: 15.3; E coli WT exp: inactive; Fibroblast inh: inactive

What do the screens show for `Cc1ccc(OS(=O)(=O)c2ccccc2)c(/C=N/N=C2\NC(=O)C(C)S2)c1` (stereo not drawn)?
HUVEC inhibit: inactive; H69AR growth 86K: inactive; E coli WT exp: inactive; Fibroblast inh: inactive

Results for CCNc1ccc(Br)cc(C(=O)/C=C/c2ccc(Cl)cc2Cl)c1=O ?
HUVEC inhibit: 21; H69AR growth 86K: 0.4; Fibroblast inh: inactive

How did CC1CCCN(C(=O)C2CCN(S(=O)(=O)c3cccc4cccnc34)CC2)C1 (stereo not drawn) do in these assays?
HUVEC inhibit: inactive; tolC growth inh: inactive; Jurkat tox 60K: inactive; H69AR growth 86K: inactive; E coli WT exp: inactive; Fibroblast inh: inactive

Results for CCOc1cc(C#N)c(NC(=O)CSc2nnnn2-c2ccc(OC)cc2)cc1OCC ?
HUVEC inhibit: inactive; tolC growth inh: inactive; Jurkat tox 60K: inactive; H69AR growth 86K: 36; E coli WT exp: inactive; Fibroblast inh: inactive

How did O=C(NNC1=C(C(=O)C(F)(F)F)CCC1)c1ccccc1Cl do in these assays?
HUVEC inhibit: 15; H69AR growth 86K: inactive; E coli WT exp: inactive; Fibroblast inh: inactive

Results for CCCCc1cc(=O)oc2cc(C)cc(O)c12 ?
HUVEC inhibit: inactive; H69AR growth 86K: 10; E coli WT exp: inactive; Fibroblast inh: inactive

How did CCOc1ccc2nc(NC(=O)CCC(=O)c3cccs3)sc2c1 do in these assays?
HUVEC inhibit: inactive; H69AR growth 86K: inactive; E coli WT exp: inactive; Fibroblast inh: inactive

Results for CC(=O)N(C(C)=O)c1ncc2c([nH]c3ccccc32)c1C#N ?
HUVEC inhibit: inactive; tolC growth inh: inactive; Jurkat tox 60K: inactive; H69AR growth 86K: 37; E coli WT exp: inactive; Fibroblast inh: inactive

What do the screens show for `COc1cc(C(=S)N2CCCCC2)ccc1OCC(=O)N1CCCC1`?
HUVEC inhibit: inactive; tolC growth inh: inactive; Jurkat tox 60K: inactive; H69AR growth 86K: inactive; E coli WT exp: inactive; Fibroblast inh: inactive

What do the screens show for `Cc1[nH][nH]c(=O)c1C(c1ccc(-c2ccc(Cl)c(Cl)c2)o1)c1c(C)[nH][nH]c1=O`?
HUVEC inhibit: inactive; H69AR growth 86K: 30; E coli WT exp: inactive; Fibroblast inh: inactive

What do the screens show for `COc1ccc(CCNc2nc(C)nc3c2oc2ccccc23)cc1OC`?
HUVEC inhibit: inactive; H69AR growth 86K: inactive; E coli WT exp: inactive; Fibroblast inh: inactive

Results for O=C(c1cc2ccccc2o1)N1CCN(c2ccccc2Cl)CC1 ?
HUVEC inhibit: inactive; tolC growth inh: 100; Jurkat tox 60K: inactive; H69AR growth 86K: inactive; E coli WT exp: inactive; Fibroblast inh: inactive
